Test results as given in article PMC9123270 (The Journal of Biological Chemistry, 2022).
Several values for one entry are separate records, joined by “and”; a condition that tells them apart may be missing. Equal entries are not always repeated. One block for each molecule: values may come before it.

Legend:
[1] = target: Anopheles gambiae D7 long-form salivary protein AngaD7L2 (Anopheles gambiae); assay: SPR
[2] = tested on: normal control plasma; assay: Plasma recalcification assay; type: biochemical, human
[3] = tested on: normal control plasma; assay: Activated partial thromboplastin; type: biochemical, human; conditions: recombinant protein 15 μM, 5 μl in 50 μl plasma
How it was run: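 Plasma (50 μl) was preincubated 2 min at 37 °C with 5 μl of test protein (15 μM in Hepes buffer), Hepes buffer (negative control) or 3 μM Alboserpin (positive control). aPTT reagent was added for 3 min at 37 °C, then clotting was started with prewarmed 25 mM CaCl2. Clotting time was recorded on a coagulation analyzer and converted to ratios. Run in triplicate.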

[4] = tested on: normal control plasma; assay: Prothrombin; type: biochemical, human; conditions: recombinant protein 15 μM, 5 μl in 50 μl plasma
How it was run: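 Normal control plasma (50 μl) was incubated 2 min at 37 °C with 5 μl of test protein (15 μM in Hepes buffer), Hepes buffer (negative control) or 3 μM Alboserpin (positive control). PT was started by adding Neoplastine CI Plus reagent, and clotting time was recorded with stirring. Run in triplicate.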

[5] = tested on: Third-order mesenteric arteries; assay: Vasoconstriction by pressure myography in isolated mesenteric arteries; design: species or system C57Bl/6J mice; conditions: for LogIC50 of vasoconstriction to U-46619: n = 6
[6] = tested on: Human platelet-rich plasma; assay: Platelet aggregation assay; type: cell-based
[7] = PEAQ-ITC screen against five biogenic amines and five lipids; type: binding; conditions: leukotrienes other than LTC4
How it was run: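 Isothermal titration calorimetry in TBS (20 mM Tris–HCl, 150 mM NaCl, pH 7.4) at 30 °C, 750 rpm. Protein at 5 μM was titrated with 10 μl injections of ligand at 50 μM every 150 s. Lipid ligands were dried under nitrogen, resuspended in TBS, vortexed and sonicated 10 min. Samples were degassed. Data were fitted to a single-site model. At least three replicates.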

Kd [1]: 8.47 nM | koff [1]: 0.00696 s⁻¹ | kon [1]: 99200 M⁻¹ s⁻¹
Molecule: human coagulation factor XI (natural protein)

Kd [1]: 5.03 nM | koff [1]: 0.403 s⁻¹ | kon [1]: 2.03e+08 M⁻¹ s⁻¹
Molecule: human coagulation factor XIIa (enzyme)

Kd [1]: 16.4 nM | koff [1]: 0.0169 s⁻¹ | kon [1]: 125000 M⁻¹ s⁻¹
Molecule: human coagulation factor XII (natural protein)

B1: AngaD7L2: Recombinant Anopheles gambiae D7 long-form salivary protein, 6xHis-tagged, expressed in human embryonic kidney cells (protein)
chain: AQPWKALDPEQALYVYKRCYEDHLPAGSSRVTYLKSWNAWKLEPNDAVTHCYAKCVLIGLQLYEEKDKAFKSERIPVQHEAYKTLNEANSREVTEYQQALASINAGDGSCVALYNAYLPVHNKFVDLSRKLYHGTVEGAAKIYAAMPQIKQKGESFFAYCAKKIWGGYNKKEWKRGRNYELSGSSQFKKVIDCIFRGLRYMDDSGLKVDEVVRDFNLINKSDLEPEVRSVLASCTGTQAYDYYSCLLNSPVKEDFKNAFDFHELRSADYAFLLRGKVYEGPEQVKEEMKHLNTTVHF
modifications: left off: His6, C-terminal, state not stated
Plasma recalcification (time to OD = 0.025) ([2]; final concentration 5 μM): entirely unable to coagulate | Plasma recalcification (time to OD = 0.025) ([2]; serially diluted recombinant protein, versus Hepes buffer negative control): dose-dependent anticoagulant response | aPTT time to coagulation (intrinsic pathway) [3]: significantly increased | PT clotting time (extrinsic pathway) [4]: did not have an observable effect

Binding of other leukotrienes [7]: did not bind any other leukotriene
B2: AngaD7L1: Recombinant Anopheles gambiae D7 long-form salivary protein, 6xHis-tagged, expressed in human embryonic kidney cells (protein, UniProt Q7PJ76 22-311, looked up)
Long form salivary protein …: FKALDPEEAWYVYERCHEDHLPSGPNRETYLKTWKFWKLEPNDAVTHCYVKCTLAGLQMYDEKTNTFKPETVPVQHEAYKSFTEVESSKVNELQQALSSLNAGSGSCAEVFNAYLPVHNKYVGVSRKIYHGTVDSVAKIYEAKPEIKKQEESFFAYCAKKALGANGKEGYTKLRDYELADSAEFRNAMDCVFRGFRYMDDSGLKVDEVVRDFNLINKSDLEPEVRSVLASCTGTQAYDYYSCLLNSPVKEDFRNAFYFHELRSANYGYLAMGKVYEGPEKVKEELKKLNY
modifications: 6xHis tag
LogIC50 of vasoconstriction to U-46619 ([5]; after AngaD7L1 washout): −8.10 | fold reduction in effective constrictive potency of U-46619 ([5]; in presence of AngaD7L1 10 μM): ~70 fold | LogIC50 of vasoconstriction to U-46619 ([5]; in presence of AngaD7L1 10 μM): −6.4 and −6.38 | Effect on platelet aggregation ([6]; agonist 0.3 μM U-46619, protein 0.3 μM): reduced platelet aggregation | Effect on platelet aggregation ([6]; agonist 0.3 μM U-46619, protein 1 μM): platelet aggregation was inhibited | Effect on platelet aggregation ([6]; agonist 0.7 μM U-46619, protein 1 μM): platelet aggregation was inhibited | Effect on platelet aggregation ([6]; agonist 0.7 μM U-46619, protein 3 μM): inhibited platelet aggregation | Effect on platelet aggregation ([6]; agonist 1 μM arachidonic acid, protein at any concentration): no effect | Effect on platelet aggregation ([6]; agonist 1 μg/ml collagen, protein 0.3 μM): did not inhibit platelet aggregation | Effect on platelet aggregation ([6]; agonist 1 μg/ml collagen, protein 3 μM): reduced platelet aggregation | Effect on platelet aggregation ([6]; agonist 10 μg/ml collagen, protein 1 μM): no effect
